Among the data in ChEMBL document CHEMBL4400543, “Identification and Characterization of AES-135, a Hydroxamic Acid-Based HDAC Inhibitor That Prolongs Survival in an Orthotopic Mouse Model of Pancreatic Cancer” (J Med Chem, 2019) are IC50, CLH and t1/2 values, retold here.

Data set [1] concerns the target T1, Protein deacetylase HDAC6 (Homo sapiens, UniProt Q9UBN7).
T1 sequence (Q9UBN7 whole entry): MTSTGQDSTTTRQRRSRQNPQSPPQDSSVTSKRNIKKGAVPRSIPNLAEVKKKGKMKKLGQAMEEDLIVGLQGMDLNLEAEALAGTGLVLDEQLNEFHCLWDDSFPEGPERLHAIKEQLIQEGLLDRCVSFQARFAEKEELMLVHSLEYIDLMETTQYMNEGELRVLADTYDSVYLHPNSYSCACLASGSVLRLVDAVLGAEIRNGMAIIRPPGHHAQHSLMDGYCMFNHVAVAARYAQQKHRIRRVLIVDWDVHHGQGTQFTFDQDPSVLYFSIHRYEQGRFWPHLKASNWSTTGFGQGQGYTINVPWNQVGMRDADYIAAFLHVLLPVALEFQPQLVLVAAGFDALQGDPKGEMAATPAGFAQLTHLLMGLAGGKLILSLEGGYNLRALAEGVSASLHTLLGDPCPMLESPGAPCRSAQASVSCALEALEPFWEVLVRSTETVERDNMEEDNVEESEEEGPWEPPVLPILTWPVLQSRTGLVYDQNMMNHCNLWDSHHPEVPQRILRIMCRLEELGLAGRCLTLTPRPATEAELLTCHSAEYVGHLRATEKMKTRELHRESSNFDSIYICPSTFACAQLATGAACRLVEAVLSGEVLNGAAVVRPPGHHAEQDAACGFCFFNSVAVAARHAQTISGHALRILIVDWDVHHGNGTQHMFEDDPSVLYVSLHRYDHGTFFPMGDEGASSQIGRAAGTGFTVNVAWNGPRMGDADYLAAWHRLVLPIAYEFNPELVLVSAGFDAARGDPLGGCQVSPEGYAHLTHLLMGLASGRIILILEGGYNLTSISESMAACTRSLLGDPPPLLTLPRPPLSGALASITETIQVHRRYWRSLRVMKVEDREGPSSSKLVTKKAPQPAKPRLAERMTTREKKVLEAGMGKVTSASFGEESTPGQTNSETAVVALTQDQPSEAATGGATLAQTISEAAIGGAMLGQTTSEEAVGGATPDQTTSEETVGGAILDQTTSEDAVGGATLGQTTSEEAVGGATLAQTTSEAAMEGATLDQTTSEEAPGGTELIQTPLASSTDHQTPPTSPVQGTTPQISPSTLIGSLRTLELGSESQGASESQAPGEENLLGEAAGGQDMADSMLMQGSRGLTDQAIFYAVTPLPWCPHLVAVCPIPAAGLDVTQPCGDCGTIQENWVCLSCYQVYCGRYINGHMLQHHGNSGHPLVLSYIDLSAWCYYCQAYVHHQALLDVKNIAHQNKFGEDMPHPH
The data set is described as follows: Inhibition of recombinant human HDAC6 expressed in SF9 baculoviral system using FAM-labeled acetylated peptide as substrate by EMSA. Summed up:
(§1)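 Full-length recombinant human enzyme from an Sf9 baculovirus system, in 100 mM HEPES pH 7.5 with 25 mM KCl, 0.1% BSA, 0.01% Triton X-100 and 1% DMSO. Final enzyme was 0.5 nM for HDAC3, 60 nM for HDAC6 and 5.0 nM for HDAC8. FAM-acetylated peptide was 1 μM. The read-out was product/(substrate+product) by microfluidic mobility shift, with inhibition set against DMSO and no-enzyme controls (quadruplicate). Compounds were tested at 12 threefold-spaced concentrations, and IC50 came from a four-parameter sigmoid fit.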

A further data set deals with Histone deacetylase 3 (Homo sapiens, UniProt O15379). The data set is described as follows: Inhibition of recombinant human HDAC3 expressed in SF9 baculoviral system using FAM-labeled acetylated peptide as substrate by EMSA. An outline of the steps:
as §1
A general note: In EMSA bound probe runs differently from free probe, usually more slowly.

For another data set, the target named is T2, Histone deacetylase 8 (Homo sapiens, UniProt Q9BY41).
T2 sequence (Q9BY41 whole entry): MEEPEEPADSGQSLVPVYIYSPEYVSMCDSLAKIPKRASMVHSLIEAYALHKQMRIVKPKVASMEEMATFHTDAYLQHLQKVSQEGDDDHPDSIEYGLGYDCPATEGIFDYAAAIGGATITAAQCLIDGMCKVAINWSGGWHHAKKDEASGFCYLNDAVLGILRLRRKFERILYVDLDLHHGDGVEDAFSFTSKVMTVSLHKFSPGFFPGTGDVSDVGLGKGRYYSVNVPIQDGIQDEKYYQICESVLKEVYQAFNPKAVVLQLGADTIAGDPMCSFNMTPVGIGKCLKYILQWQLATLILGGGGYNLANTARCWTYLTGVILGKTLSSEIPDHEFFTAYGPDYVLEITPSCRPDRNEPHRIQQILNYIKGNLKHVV
Put plainly: Inhibition of recombinant human HDAC8 expressed in SF9 baculoviral system using FAM-labeled acetylated peptide as substrate by EMSA. An outline of the steps: as §1

The next data set has as its target T3, Histone deacetylase 11 (Homo sapiens, UniProt Q96DB2).
T3 sequence (Q96DB2 whole entry): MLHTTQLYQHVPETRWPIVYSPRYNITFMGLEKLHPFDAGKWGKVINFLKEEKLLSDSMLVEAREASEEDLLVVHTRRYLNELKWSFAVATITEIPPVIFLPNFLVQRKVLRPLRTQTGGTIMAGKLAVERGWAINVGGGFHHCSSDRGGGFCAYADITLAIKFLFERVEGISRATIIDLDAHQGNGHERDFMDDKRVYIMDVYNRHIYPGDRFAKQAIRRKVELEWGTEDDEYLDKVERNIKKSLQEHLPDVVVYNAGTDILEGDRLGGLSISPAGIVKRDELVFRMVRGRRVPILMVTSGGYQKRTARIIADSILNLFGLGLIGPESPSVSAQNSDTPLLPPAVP
The data set is described as follows: Inhibition of recombinant human HDAC11 expressed in SF9 baculoviral system using FAM-labeled acetylated peptide as substrate by EMSA. Summed up:
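Full-length human HDAC11 (Sf9-expressed), 10 nM final, in 100 mM HEPES pH 7.5, 25 mM KCl, 0.1% BSA, 0.01% Triton X-100, 1% DMSO. FAM-acetylated peptide substrate at 100 μM, mobility-shift read-out. Product/(substrate + product) converted to % inhibition. IC50 from a four-parameter fit; dose-response spans 12 threefold dilutions from 30.0 μM.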

Data set [2] can be described thus: Cytotoxicity against mouse KPC monolayer cells assessed as reduction in tumor spheroid intensity after 72 hrs by Alamar Blue assay. Type of data set: functional, cell-based. Summed up: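 Monolayer proliferation of STR-authenticated, mycoplasma-checked patient-derived PDAC lines and mouse KPC cells. Plated at 2000 cells/well, treated 72 h, read by alamarBlue. At least triplicate, n = 3–5.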
In general terms: The colour change of resazurin is a common sign of viable cells or microbes.

Data set [3] can be described thus: Intrinsic clearance in ICR/CD1 mouse hepatocytes assessed per million cells at 1 uM up to 120 mins by LC-MS/MS analysis. Type of data set: ADME, cell-based, Hepatocyte. As to conditions: 2 h.
Data set [4] in a line: Half life in ICR/CD1 mouse hepatocytes at 1 uM up to 120 mins by LC-MS/MS analysis. Type of data set: ADME, cell-based, Hepatocyte. As to conditions: 2 h.

Molecules are shown by their SMILES.

Chain of Histone deacetylase 3 (O15379 whole entry): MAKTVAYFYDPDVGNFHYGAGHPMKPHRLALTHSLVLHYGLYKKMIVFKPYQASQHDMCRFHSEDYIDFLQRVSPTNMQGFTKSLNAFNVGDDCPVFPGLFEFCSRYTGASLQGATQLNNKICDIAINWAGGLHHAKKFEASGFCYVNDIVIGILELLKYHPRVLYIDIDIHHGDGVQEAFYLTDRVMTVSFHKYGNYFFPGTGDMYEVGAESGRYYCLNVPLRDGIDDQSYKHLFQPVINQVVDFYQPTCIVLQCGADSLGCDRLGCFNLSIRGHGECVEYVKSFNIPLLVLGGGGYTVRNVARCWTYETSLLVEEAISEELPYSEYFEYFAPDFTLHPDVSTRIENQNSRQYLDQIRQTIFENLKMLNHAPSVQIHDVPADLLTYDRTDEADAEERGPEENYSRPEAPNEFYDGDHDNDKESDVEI

As to `CC(C)(C)c1ccc(CN(C(=O)CN(Cc2ccccc2C(F)(F)F)S(=O)(=O)c2ccc(F)cc2F)c2ccc(C(=O)NO)cc2)cc1`, the concentration for half-maximal inhibition (IC50) (commonly the concentration needed to halve the response being measured) in data set [1] was 289 nM; at Histone deacetylase 3, more than 1000 nM; on Histone deacetylase 8 it was more than 1000 nM; on Histone deacetylase 11, 288 nM.

In the case of `CC(C)(C)c1ccc(CN(C(=O)CN(Cc2ccccc2C(F)(F)F)S(=O)(=O)c2ccc(F)c(F)c2)c2ccc(C(=O)NO)cc2)cc1`, the half-inhibitory concentration (IC50) was 362 nM in data set [1], more than 1000 nM on Histone deacetylase 3, more than 1000 nM at Histone deacetylase 8 and 254 nM at Histone deacetylase 11.

Turning to `Cc1[nH]c2ccccc2c1CCNCc1ccc(/C=C/C(=O)NO)cc1` [PANOBINOSTAT], the IC50 in data set [2] is 8500 nM.

For `O=C(NO)c1ccc(N(Cc2ccc(C(F)(F)F)cc2)C(=O)CN(Cc2ccccc2C(F)(F)F)S(=O)(=O)c2ccc(F)c(F)c2)cc1`, the IC50 in data set [1] was 188 nM; on Histone deacetylase 3, more than 1000 nM; on Histone deacetylase 8, more than 1000 nM; on Histone deacetylase 11 it was 396 nM.

Consider `O=C(NO)c1ccc(N(Cc2ccc(C(F)(F)F)cc2)C(=O)CN(Cc2ccccc2C(F)(F)F)S(=O)(=O)c2ccc(F)cc2F)cc1`, for which the IC50 in data set [1] was 151 nM; on Histone deacetylase 3 it was more than 1000 nM; on Histone deacetylase 8, more than 1000 nM; on Histone deacetylase 11 it was 346 nM.

As to `CC(C)(C)c1ccc(CN(C(=O)CN(Cc2ccccc2C(F)(F)F)S(=O)(=O)c2ccc(F)cc2)c2ccc(C(=O)NO)cc2)cc1`, the IC50 in data set [1] is 230 nM; on Histone deacetylase 3, more than 1000 nM; on Histone deacetylase 8 it was more than 1000 nM; at Histone deacetylase 11, 253 nM.

Take `O=C(NO)c1ccc(N(Cc2ccc(C(F)(F)F)cc2)C(=O)CN(Cc2ccccc2C(F)(F)F)S(=O)(=O)c2ccc(F)cc2)cc1`: the half-inhibitory concentration (IC50) in data set [1] is 93 nM; on Histone deacetylase 3, more than 1000 nM; on Histone deacetylase 8, more than 1000 nM; at Histone deacetylase 11, 304 nM.

Consider `O=C(NO)c1ccc(N(Cc2ccc(C(F)(F)F)cc2)C(=O)CN(Cc2c(F)c(F)c(F)c(F)c2F)S(=O)(=O)c2ccc(F)cc2)cc1`, for which the half-maximal inhibitory concentration (IC50) was 86 nM in data set [1], more than 1000 nM on Histone deacetylase 3, more than 1000 nM at Histone deacetylase 8 and 191 nM on Histone deacetylase 11. Also, the CLH in data set [3] is 37.4 µL/min. Moreover, in data set [4], the t1/2 is listed as 37.1 min.
